Source: ChEMBL document CHEMBL1136861, “Identification of a series of benzoxazoles as potent 5-HT6 ligands” (Bioorg Med Chem Lett, 2009)

Assays:
[1] = target: T1, 5-hydroxytryptamine receptor 6 (Homo sapiens, UniProt P50406); assay: Antagonist activity at human cloned 5HT6 receptor expressed in human HeLa cells assessed as blockage of 5-HT-stimulated cAMP formation after 10 mins by radioimmunoassay; type: functional, cell-based
Summary of the method: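 HeLa cells stably transfected with human 5-HT6 receptor; antagonism read as blockade of 5-HT-stimulated cAMP formation; IC50 and Imax values determined in triplicate.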

[2] = target: T1, 5-hydroxytryptamine receptor 6; assay: Displacement of [3H]LSD from human cloned 5HT6 receptor expressed in human HeLa cells; type: cell-based
Summary of the method: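 Human 5-HT6 receptor cloned and stably expressed in HeLa cells; competition binding with [3H]-LSD as radioligand; Ki values determined in triplicate.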

T1 sequence (P50406 whole entry): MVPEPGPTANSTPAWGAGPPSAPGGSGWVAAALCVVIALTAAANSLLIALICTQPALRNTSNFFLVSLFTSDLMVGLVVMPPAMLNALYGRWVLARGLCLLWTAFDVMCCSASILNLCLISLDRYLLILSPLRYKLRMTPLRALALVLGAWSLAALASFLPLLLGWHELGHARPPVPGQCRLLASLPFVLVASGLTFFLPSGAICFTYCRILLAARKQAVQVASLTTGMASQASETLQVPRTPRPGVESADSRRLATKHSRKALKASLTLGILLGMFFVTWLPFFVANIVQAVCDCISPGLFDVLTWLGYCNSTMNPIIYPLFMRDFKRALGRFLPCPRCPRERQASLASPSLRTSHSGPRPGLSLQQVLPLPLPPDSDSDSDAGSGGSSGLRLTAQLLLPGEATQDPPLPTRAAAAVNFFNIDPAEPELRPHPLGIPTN

Structure (SMILES) | IC50 [1] | Imax [1] | Ki [2]
CCN1CCN(c2nc3c(S(=O)(=O)c4cccc5ccccc45)cccc3o2)CC1 | 248 nM | 89% | –
O=S(=O)(c1cccc2ccccc12)c1cccc2oc(N3CCN(CCCc4ccccc4)CC3)nc12 | – | – | 127 nM
CN1CCN(c2nc3c(S(=O)(=O)c4cccc5ccccc45)cccc3o2)CC1 | 105 nM | 83% | 9.7 nM
O=S(=O)(c1cccc2ccccc12)c1cccc2nc(N3CCNCC3)oc12 | 77 nM | 96% | 7.1 nM
O=S(=O)(c1cccc2ccccc12)c1cccc2oc(N3CCN(C4CCCC4)CC3)nc12 | – | – | 79 nM

Other lines, results leading:

IC50 [1] | Imax [1] | Ki [2] | Structure (SMILES)
– | – | 41 nM | O=S(=O)(c1ccccc1)c1cccc2oc(N3CCNCC3)nc12
96 nM | 97% | – | O=S(=O)(c1cccc2ccccc12)c1cccc2oc(N3CCNCC3)nc12
117 nM | 92% | – | O=S(=O)(c1cc(Cl)ccc1Cl)c1cccc2oc(N3CCNCC3)nc12
120 nM | 96% | – | O=S(=O)(c1cccc(C(F)(F)F)c1)c1cccc2oc(N3CCNCC3)nc12
100 nM | 92% | – | COc1cccc(S(=O)(=O)c2cccc3oc(N4CCNCC4)nc23)c1
